The results in this text go back to ChEMBL document CHEMBL1159119, “Quiquelignan A-H, eight new lignoids from the rattan palm Calamus quiquesetinervius and their antiradical, anti-inflammatory and antiplatelet aggregation activities” (Bioorg Med Chem, 2010).

The structures appear in SMILES notation. A value given as a limit tells only on which side of the number the result lay.

Data set [1] is described as follows: Antioxidant activity assessed as superoxide radical scavenging activity by chemiluminescence assay. The class given is functional. The essentials:
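O2•− generated by methylglyoxal plus arginine in PBS pH 7.4, with lucigenin as the CL probe. Ultra-weak photons counted by chemiluminescence analyzer. Trolox positive control; triplicate.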

Data set [2] in a line: Antiplatelet aggregatory activity in […] assessed as inhibition of collagen-induced platelet aggregation by aggregometry. The conditions noted are these: Homo sapiens, Plasma. In kind it is functional.
The nature of data set [3]: Cytotoxicity against mouse RAW264.7 cells assessed as viable cells after 24 hrs by MTS assay in presence of LPS. In kind it is cell-based. Also on record: concentration or dose not given beside the values. The conditions noted are these: read-out: Activity. The essentials: (§1)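 RAW 264.7 cells treated 24 h with compound (0.31–20.0 µg/mL, DMSO 0.2% v/v final), without LPS or with 1 µg/mL LPS. MTS solution (16.7% in RPMI 1640) added for 10 min; absorbance read at 490 nm.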
For orientation: Tetrazolium assays rely on reduction of a dye to a coloured formazan, in cell work by metabolically active cells.

Data set [4] relates to RAW264.7. The data set can be described thus: Ratio of IC50 for quercetin to IC50 for drug against LPS-induced NO release in mouse RAW264.7 cells by Griess reagent method. In kind it is functional. (Griess reagent forms a coloured azo dye with nitrite.)
Data set [5] in a line: Antioxidant activity assessed as hydroxyl radical scavenging activity by chemiluminescence assay. The class given is functional. The essentials:
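•OH generated from EDTA, FeSO4 and 3% H2O2 with indoxyl-b-glucuronide as the CL probe. Ultra-weak photon emission read on a high-sensitivity chemiluminescence analyzer. IC50 is the concentration inhibiting 50% of generated •OH. Trolox as positive control; triplicate.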

Data set [6] is described as follows: Cytotoxicity against mouse RAW264.7 cells assessed as viable cells after 24 hrs by MTS assay. The class given is cell-based. Also on record: concentration or dose not given beside the values. The conditions noted are these: read-out: Activity. The essentials: as §1
Data set [7] relates to RAW264.7. The data set can be described thus: Antiinflammatory activity in mouse RAW264.7 cells assessed as inhibition of LPS-induced NO production by Griess reagent method. The class given is functional, cell-based. The essentials:
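RAW 264.7 cells (1 × 10^5/well) in DMEM with 10% FBS, 5% CO2, 37 °C, pre-incubated overnight. Then 24 h with vehicle or compound (0.31–20.0 µg/mL; DMSO final 0.2% v/v) plus 1 µg/mL E. coli 0127:B8 LPS. Nitrite in supernatant mixed 1:1 with Griess reagent, 5 min, OD 540 nm. IC50 derived; triplicate, mean ± SE.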

As a reminder, the IC50 is the concentration that gives 50% inhibition. `COc1cc(C(=O)C(COC(=O)c2ccc(O)cc2)Oc2c(OC)cc(/C=C/COC(=O)c3ccc(O)cc3)cc2OC)cc(OC)c1O` (stereo unspecified): the IC50 in data set [1] is more than 200 µM; in data set [2], 67.5 µM; in data set [5] it was 27.5 µM; in data set [7], 20 µM. Moreover, the viability at 24 h in data set [3] and in data set [6] was more than 85% throughout. Besides, in data set [4], the “Ratio IC50” value turned out to be 2.7.

In the case of `COc1cc([C@@H](O)[C@H](COC(=O)c2ccc(O)cc2)Oc2c(OC)cc(/C=C/COC(=O)c3ccc(O)cc3)cc2OC)cc(OC)c1O` (relative stereo), the IC50 in data set [1] was more than 200 µM; in data set [2] it was 26.9 µM; in data set [5] it was 12.4 µM; in data set [7], 11.8 µM. Moreover, the viability at 24 h in data set [3] and in data set [6] was more than 85% each time.

For `COc1cc(/C=C/COC(=O)c2ccc(O)cc2)ccc1O[C@@H](COC(=O)c1ccc(O)cc1)[C@@H](O)c1cc(OC)c(O)c(OC)c1` (relative stereo), the concentration for half-maximal inhibition (IC50) in data set [1] is more than 200 µM; in data set [2] it was more than 100 µM; in data set [5], 19 µM; in data set [7] it was 101 µM. In addition, the viability at 24 h in data set [3] and in data set [6] was more than 85% in each case.

For `COc1cc([C@H](O)[C@H](COC(=O)c2ccc(O)cc2)Oc2c(OC)cc(/C=C/COC(=O)c3ccc(O)cc3)cc2OC)ccc1O` (relative stereo), the IC50 was more than 200 µM in data set [1], 55.2 µM in data set [2], 20.4 µM in data set [5] and 52.4 µM in data set [7]. Besides, the viability at 24 h in data set [3] and in data set [6] was more than 85% each time.

For the compound `COc1cc(C(=O)C(COC(=O)c2ccc(O)cc2)Oc2c(OC)cc([C@@H](O)[C@H](O)COC(=O)c3ccc(O)cc3)cc2OC)cc(OC)c1O` (relative stereo), the IC50 in data set [1] amounted to 53.8 µM; in data set [5] it was 6.2 µM.

For `CC(=O)Oc1ccccc1C(=O)O` [ASPIRIN], the IC50 in data set [2] is 75.4 µM.

As to `O=c1c(O)c(-c2ccc(O)c(O)c2)oc2cc(O)cc(O)c12` [QUERCETIN], in data set [7], the IC50 is 54.3 µM.

With `CCO[C@@H](c1ccc(O)c(OC)c1)[C@H](CO)Oc1c(OC)cc([C@@H]2CC(=O)c3c(O)cc(O)cc3O2)cc1OC` [QUIQUELIGNAN A], the results for the IC50 in data set [1], in data set [2] and in data set [5] were more than 200 µM, more than 100 µM and 27.4 µM, respectively.

Take `CCO[C@@H](c1ccc(O)c(OC)c1)[C@@H](COC(=O)c1ccc(O)cc1)Oc1c(OC)cc([C@@H]2CC(=O)c3c(O)cc(O)cc3O2)cc1OC` [QUIQUELIGNAN B]: the IC50 in data set [1] was more than 200 µM; in data set [2] it was 43.3 µM; in data set [5], 19.9 µM; in data set [7] it was 36 µM. The viability at 24 h in data set [3] and in data set [6] was more than 85% throughout.

As to `CCO[C@H](c1ccc(O)c(OC)c1)[C@@H](CO)Oc1c(OC)cc(-c2cc(=O)c3c(O)cc(O)cc3o2)cc1OC` [QUIQUELIGNAN C], the IC50 was more than 200 µM in data set [1], 49.4 µM in data set [2], 15.3 µM in data set [5] and 63.4 µM in data set [7]. For the same compound, the viability at 24 h in data set [3] and in data set [6] was more than 85% each time.

Take `Cc1c(C)c2c(c(C)c1O)CCC(C)(C(=O)O)O2` (stereo unspecified) [TROLOX]: the IC50 in data set [1] came out at 32.8 µM; in data set [5], 4.4 µM.
